{"source": "ChEMBL document CHEMBL1146795", "about": "“Synthesis and antiangiogenic activity of exo-olefinated deoxoartemisinin derivatives” (Bioorg Med Chem Lett, 2004)", "key": {"[1]": {"experiment": "Antiangiogenic activity against chorioallantoic membrane (CAM) assay at 10 ug/egg", "assay_type": "functional, tissue-based"}, "HUVEC [2]": {"test_system": "HUVEC", "experiment": "Antiangiogenic activity against HUVEC cells in HUVEC(Human Umbilical Vein Endothelial Cells) proliferation assay usingMTT colorimetric method", "assay_type": "functional, cell-based", "outline": "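HUVEC growth measured by MTT colorimetric read-out. IC50 taken from a nonlinear regression fit with r2 > 0.9.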"}, "HUVEC [3]": {"test_system": "HUVEC", "experiment": "Antiangiogenic activity to suppress the growth factor induced tube formation byHUVEC on Matrigel was assessed at the concentration of 10 ug/mL", "assay_type": "functional", "conditions": "Homo sapiens"}}}
{"smiles": "C[C@@H]1CC[C@H]2[C@@H](C)/C(=C\\Br)O[C@@H]3O[C@]4(C)CC[C@@H]1[C@]32OO4", "values": [{"measurement": "inhibition", "setting": "[1]", "value": 80, "unit": "%"}, {"measurement": "IC50", "setting": "HUVEC [2]", "value": 4.8, "unit": "µg/mL"}, {"measurement": "inhibition at 10 µg/mL", "setting": "HUVEC [3]", "value": 25, "unit": "%"}]}
{"smiles": "CCC/C(Br)=C1/O[C@@H]2OC3(C)CC[C@H]4[C@H](C)CC[C@@H]([C@H]1C)[C@@]24OO3", "note": "(single isomer, unassigned)", "values": [{"measurement": "inhibition", "setting": "[1]", "value": 8, "unit": "%"}, {"measurement": "IC50", "setting": "HUVEC [2]", "value": 1.9, "unit": "µg/mL"}, {"measurement": "inhibition at 10 µg/mL", "setting": "HUVEC [3]", "value": 10, "unit": "%"}]}
{"smiles": "C[C@@H]1CC[C@H]2[C@@H](C)/C(=C\\c3ccccc3)O[C@@H]3OC4(C)CC[C@@H]1[C@]32OO4", "note": "(single isomer, unassigned)", "values": [{"measurement": "inhibition", "setting": "[1]", "value": 10, "unit": "%"}, {"measurement": "IC50", "setting": "HUVEC [2]", "value": 1.9, "unit": "µg/mL"}, {"measurement": "inhibition at 10 µg/mL", "setting": "HUVEC [3]", "value": 10, "unit": "%"}]}
{"smiles": "CC(C)=C1O[C@@H]2OC3(C)CC[C@H]4[C@H](C)CC[C@@H]([C@H]1C)[C@@]24OO3", "note": "(single isomer, unassigned)", "values": [{"measurement": "inhibition", "setting": "[1]", "value": 29, "unit": "%"}, {"measurement": "IC50", "setting": "HUVEC [2]", "value": 2.3, "unit": "µg/mL"}, {"measurement": "inhibition at 10 µg/mL", "setting": "HUVEC [3]", "value": 13, "unit": "%"}]}
{"smiles": "C[C@@H]1CC[C@H]2[C@@H](C)C(=Cc3ccccc3)O[C@@H]3OC4(C)CC[C@@H]1[C@]32OO4", "note": "(single isomer, unassigned)", "values": [{"measurement": "inhibition", "setting": "[1]", "value": 5, "unit": "%"}, {"measurement": "IC50", "setting": "HUVEC [2]", "value": 2.3, "unit": "µg/mL"}, {"measurement": "inhibition at 10 µg/mL", "setting": "HUVEC [3]", "value": 10, "unit": "%"}]}
{"smiles": "C/C(Br)=C1/O[C@@H]2OC3(C)CC[C@H]4[C@H](C)CC[C@@H]([C@H]1C)[C@@]24OO3", "note": "(single isomer, unassigned)", "values": [{"measurement": "inhibition", "setting": "[1]", "value": 43, "unit": "%"}, {"measurement": "IC50", "setting": "HUVEC [2]", "value": 25.4, "unit": "µg/mL"}, {"measurement": "inhibition at 10 µg/mL", "setting": "HUVEC [3]", "value": 32, "unit": "%"}]}
{"smiles": "C/C(Br)=C1\\O[C@@H]2OC3(C)CC[C@H]4[C@H](C)CC[C@@H]([C@H]1C)[C@@]24OO3", "note": "(single isomer, unassigned)", "values": [{"measurement": "inhibition", "setting": "[1]", "value": 50, "unit": "%"}, {"measurement": "IC50", "setting": "HUVEC [2]", "value": 4.5, "unit": "µg/mL"}, {"measurement": "inhibition at 10 µg/mL", "setting": "HUVEC [3]", "value": 65, "unit": "%"}]}
{"smiles": "CCC/C(Br)=C1\\O[C@@H]2OC3(C)CC[C@H]4[C@H](C)CC[C@@H]([C@H]1C)[C@@]24OO3", "note": "(single isomer, unassigned)", "values": [{"measurement": "inhibition", "setting": "[1]", "value": 57, "unit": "%"}, {"measurement": "IC50", "setting": "HUVEC [2]", "value": 1.5, "unit": "µg/mL"}, {"measurement": "inhibition at 10 µg/mL", "setting": "HUVEC [3]", "value": 39, "unit": "%"}]}
